Laboratory results reported in ChEMBL document CHEMBL3124793, “Discovery of spirofused piperazine and diazepane amides as selective histamine-3 antagonists with in vivo efficacy in a mouse model of cognition” (J Med Chem, 2014).
Values after ≈ are worked out from the molar mass of the structure shown. Active and inactive are the calls of the source. No cut-off for these calls is given here.

Experiments:
[1] = Octanol-water partition coefficient, log D of the compound by shake flask HPLC analysis; format: physicochemical
Method in brief: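 logD between octanol and water by shake-flask with HPLC analysis.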

Histamine H3 receptor [2] = target: T1, Histamine H3 receptor (Homo sapiens, UniProt Q9Y5N1); assay: Displacement of [3H]-N-alpha-methylhistamine from human histamine H3 receptor expressed in CHOK1 cells after 1.5 hrs by scintillation proximity assay; format: cell-based, CHO-K1
T1 sequence (Q9Y5N1 whole entry): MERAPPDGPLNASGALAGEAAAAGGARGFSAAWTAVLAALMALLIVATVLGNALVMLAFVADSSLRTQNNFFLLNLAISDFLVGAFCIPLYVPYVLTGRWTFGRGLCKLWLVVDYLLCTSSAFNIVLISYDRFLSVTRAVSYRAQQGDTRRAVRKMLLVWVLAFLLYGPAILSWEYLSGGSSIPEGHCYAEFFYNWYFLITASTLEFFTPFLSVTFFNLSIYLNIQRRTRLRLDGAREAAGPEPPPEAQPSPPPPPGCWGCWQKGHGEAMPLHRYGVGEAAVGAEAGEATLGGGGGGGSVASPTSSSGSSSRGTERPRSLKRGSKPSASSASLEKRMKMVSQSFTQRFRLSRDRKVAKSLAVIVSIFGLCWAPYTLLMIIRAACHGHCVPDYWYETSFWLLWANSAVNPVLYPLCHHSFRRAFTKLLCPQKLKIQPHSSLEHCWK
Method in brief: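 Human H3R-CHO-K1 membranes incubated 1.5 h with test compound and [3H]-N-α-methylhistamine in SPA format; nonspecific binding defined with 10 μM imetit; bead-bound radioligand counted. Average of n > 2, standard error <50%.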

Histamine H3 receptor [3] = target: T1, Histamine H3 receptor; assay: Antagonist activity at human histamine H3 receptor long form expressed in CHOK1 cells assessed as inhibition of R-alpha-methylhistamine-induced [35S]GTPgammaS binding after 3 hrs by scintillation proximity assay; format: functional, cell-based, CHO-K1
Method in brief: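 Membranes from CHO-K1 cells stably expressing human H3R long form (445 aa) incubated 3 h with test compound, 25 nM R-α-methylhistamine, 10 μM GDP, 0.2 nM [35S]GTPγS and WGA PVT SPA beads; bead-bound [35S]GTPγS counted by scintillation. Average of n > 2, standard error <20%.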

Rattus norvegicus [4] = assay: […] clearance in rat at 1.8 umol/kg, iv; format: ADME, organism-based; conditions: in vivo
Method in brief: (§1)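 IV dosing in male fasted rats, doses in μmol/kg; mean Vss, half-life and clearance derived; number of rats per compound reported.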

[5] = Half life in rat at 1.8 umol/kg, iv; format: ADME, organism-based; conditions: in vivo; method in brief: as §1
[6] = Volume of distribution at steady state in rat at 1.8 umol/kg, iv; format: ADME, organism-based; conditions: in vivo, read-out: Vdss; method in brief: as §1
[7] = Intrinsic clearance in rat liver microsomes; format: ADME; conditions: read-out: CLH
[8] = Intrinsic clearance in human liver microsomes; format: ADME; conditions: read-out: CLH
Method in brief: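 Human liver microsomal clearance, expressed as μL/min/mg.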

MDCK = assay: Efflux ratio of apparent permeability from apical to basolateral side over basolateral to apical side in MDCK cells; format: ADME, cell-based, Canis lupus familiaris; conditions: dog
Method in brief: (§2)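 MDCK monolayers; A-to-B Papp in 1 × 10⁻⁶ cm/s; efflux taken as ratio of A-to-B Papp over B-to-A Papp.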

[9] = Apparent permeability from apical to basolateral side in MDCK cells; format: ADME, cell-based, Canis lupus familiaris; conditions: dog; method in brief: as §2
[10] = Equilibrium solubility of the compound at pH 7.4; format: physicochemical; conditions: buffer
[11] = target: Voltage-gated inwardly rectifying potassium channel KCNH2 (Homo sapiens, UniProt Q12809); assay: Inhibition of human ERG expressed in CHOK1 cells by electrophysiological analysis
Sequence of Voltage-gated inwardly rectifying potassium channel KCNH2 (Q12809 whole entry): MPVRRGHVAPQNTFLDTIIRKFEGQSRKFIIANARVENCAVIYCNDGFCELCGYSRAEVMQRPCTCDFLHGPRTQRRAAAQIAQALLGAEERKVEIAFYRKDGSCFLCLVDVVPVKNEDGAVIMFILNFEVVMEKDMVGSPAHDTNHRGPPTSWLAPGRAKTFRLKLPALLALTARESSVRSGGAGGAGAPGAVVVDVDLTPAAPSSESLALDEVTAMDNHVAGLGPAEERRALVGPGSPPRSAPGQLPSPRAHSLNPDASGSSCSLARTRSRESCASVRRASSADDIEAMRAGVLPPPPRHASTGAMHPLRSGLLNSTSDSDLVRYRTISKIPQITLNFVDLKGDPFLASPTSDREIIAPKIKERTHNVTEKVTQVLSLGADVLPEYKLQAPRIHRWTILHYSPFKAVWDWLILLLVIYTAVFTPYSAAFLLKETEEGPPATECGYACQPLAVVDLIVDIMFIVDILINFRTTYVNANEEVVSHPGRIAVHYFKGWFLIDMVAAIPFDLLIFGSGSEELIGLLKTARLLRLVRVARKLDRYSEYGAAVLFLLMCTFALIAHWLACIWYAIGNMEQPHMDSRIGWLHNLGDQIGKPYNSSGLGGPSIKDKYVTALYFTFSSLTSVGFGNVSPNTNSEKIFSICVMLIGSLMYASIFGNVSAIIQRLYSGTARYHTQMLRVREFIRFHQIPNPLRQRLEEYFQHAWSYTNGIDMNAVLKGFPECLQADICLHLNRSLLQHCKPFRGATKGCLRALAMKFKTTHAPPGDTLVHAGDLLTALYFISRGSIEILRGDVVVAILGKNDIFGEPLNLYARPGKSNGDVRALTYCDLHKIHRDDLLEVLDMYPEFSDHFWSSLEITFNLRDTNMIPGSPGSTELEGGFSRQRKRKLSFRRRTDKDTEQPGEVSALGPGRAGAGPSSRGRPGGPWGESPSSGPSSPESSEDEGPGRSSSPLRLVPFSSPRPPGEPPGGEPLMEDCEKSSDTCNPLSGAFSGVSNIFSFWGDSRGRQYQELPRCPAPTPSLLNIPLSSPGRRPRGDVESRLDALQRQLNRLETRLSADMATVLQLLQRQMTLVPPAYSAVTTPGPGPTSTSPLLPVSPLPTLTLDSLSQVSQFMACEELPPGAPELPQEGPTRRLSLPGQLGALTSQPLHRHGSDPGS

[12] = Percentage unbound in rat plasma; format: ADME, cell-free
Method in brief: (§3)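 Plasma protein binding in human or rat plasma, expressed as percent free.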

[13] = Percentage unbound in human plasma; format: ADME, cell-free; method in brief: as §3
Rattus norvegicus [14] = assay: […] clearance in rat at 3.5 umol/kg, iv; format: ADME, organism-based; conditions: in vivo; method in brief: as §1
[15] = Half life in rat at 3.5 umol/kg, iv; format: ADME, organism-based; conditions: in vivo; method in brief: as §1
[16] = Volume of distribution at steady state in rat at 3.5 umol/kg, iv; format: ADME, organism-based; conditions: in vivo, read-out: Vdss
Method in brief: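 Male fasted rats given a single IV dose. Volume of distribution taken as the mean from plasma sampling after the IV dose. Animals per compound: 1 to 7.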

Histamine H3 receptor [17] = target: T1, Histamine H3 receptor; assay: Inverse agonist activity at human histamine H3 receptor long form expressed in CHOK1 cells assessed as reduction in [35S]GTPgammaS binding after 3 hrs by scintillation proximity assay; format: functional, cell-based; conditions: CHO-K1
Method in brief: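 Basal [35S]GTPγS binding, without agonist stimulation, to membranes expressing recombinant human H3R.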

Rattus norvegicus [18] = assay: […] clearance in rat at 2.3 umol/kg, iv; format: ADME, organism-based; conditions: in vivo; method in brief: as §1
[19] = Half life in rat at 2.3 umol/kg, iv; format: ADME, organism-based; conditions: in vivo; method in brief: as §1
[20] = Volume of distribution at steady state in rat at 2.3 umol/kg, iv; format: ADME, organism-based; conditions: in vivo, read-out: Vdss; method in brief: as §1

Structure (SMILES) | logD [1] | Ki (Histamine H3 receptor [2]) | IC50 (Histamine H3 receptor [3]) | IC50 [11] | other results
CC(C)N1CCN(C(=O)[C@@H]2CC23CCN(C2CCOCC2)CC3)CC1 | -0.35 | 16 nM | 87 nM | – | –
CC(C)S(=O)(=O)N1CCC2(CCN(C(=O)N3CCCN(C4CCC4)CC3)C2)CC1 | 0.8 | – | 3.2 nM | > 33 µM | CL (Rattus norvegicus [4]): 53 mL/min/kg; half-life [5]: 36 min; Vd [6]: 2.1 L/kg; microsomal CLint [7]: 34 µL/min/mg; microsomal CLint [8]: 20 µL/min/mg; Ratio (MDCK): 6; Papp A→B [9]: 7.8 ×10⁻⁶ cm/s; solubility thermodynamic [10]: > 500 µM
O=C(c1ccccc1)N1CCCC2(CCN(C(=O)N3CCCN(C4CCC4)CC3)C2)C1 (stereo not drawn) | 1.01 | – | 4 nM | – | –
O=C(C1CC12CCN(C1CCCCC1)CC2)N1CCN(C2CCCCC2)CC1 (racemic) | – | 19 nM | – | 20.8 µM | microsomal CLint [7]: 31 µL/min/mg; microsomal CLint [8]: 14 µL/min/mg; Ratio (MDCK): > 2; fraction unbound [12]: 0.62; Papp A→B [9]: < 1.7 ×10⁻⁶ cm/s; fraction unbound [13]: 0.81; solubility thermodynamic [10]: > 500 µM
CS(=O)(=O)N1CCC2(CC1)CC(C(=O)N1CCN(C3CCC3)CC1)C2 | 0.97 | – | 11 nM | – | CL (Rattus norvegicus [14]): 69.8 mL/min/kg; half-life [15]: 24 min; Vd [16]: 1.4 L/kg; microsomal CLint [7]: 16 µL/min/mg; microsomal CLint [8]: 8.3 µL/min/mg; Papp A→B [9]: 19 ×10⁻⁶ cm/s; fraction unbound [13]: 0.67; solubility thermodynamic [10]: > 500 µM
O=C(C1CC12CCN(C1CCOCC1)CC2)N1CCN(c2ccncc2)CC1 (racemic) | -1.09 | 8.4 nM | – | – | –
O=C(N1CCN(C2CCC2)CC1)N1CCC2(CCN(S(=O)(=O)c3ccccc3)CC2)C1 | 2.27 | – | 21 nM | – | –
O=C(N1CCCN(C2CCC2)CC1)N1CCC2(CCCN(S(=O)(=O)c3ccccc3)C2)C1 (stereo not drawn) | 1.74 | – | 6.5 nM | > 33 µM | –
CC(C)N1CCCN(C(=O)C2CC3(CCN(C4CCOCC4)CC3)C2)CC1 | -1.78 | – | 14 nM | – | –
O=C(C1CC2(CCN(C3CCOCC3)CC2)C1)N1CCN2CCCCC2C1 (stereo not drawn) | -0.46 | – | 6.3 nM | – | –
O=C(C1CC12CCNCC2)N1CCN(C2CCCCC2)CC1 (racemic) | -1 | 439 nM | 360 nM | > 33 µM | –
O=C(C1CC12CCN(C1CCOCC1)CC2)N1CCN(C2CC2)CC1 (racemic) | – | 11 nM | – | – | microsomal CLint [7]: 20 µL/min/mg; microsomal CLint [8]: < 4 µL/min/mg; Papp A→B [9]: 8.4 ×10⁻⁶ cm/s; solubility thermodynamic [10]: > 500 µM
CN1CCN(C(=O)C2CC23CCN(C2CCOCC2)CC3)CC1 (racemic) | – | 1300 nM | 1100 nM | – | –
O=C(C1CC12CCN(C1CCC1)CC2)N1CCN(C2CCOCC2)CC1 (racemic) | – | 67 nM | 66 nM | – | –
O=C(c1ccccc1)N1CCC2(CC1)CCN(C(=O)C1CCN(C3CCC3)CC1)C2 | – | – | 340 nM | – | –
O=C(N1CCCN(C2CCC2)CC1)N1CCC2(CCCN(C3CCOCC3)C2)C1 (stereo not drawn) | 0.23 | – | 4.4 nM | > 33 µM | –
O=C(C1CC12CCN(C1CCOCC1)CC2)N1CCN(C2CCCC2)CC1 (racemic) | – | 1.4 nM | – | – | microsomal CLint [7]: 43 µL/min/mg; microsomal CLint [8]: 7.2 µL/min/mg; fraction unbound [12]: 0.65; Papp A→B [9]: < 2.2 ×10⁻⁶ cm/s; fraction unbound [13]: 0.5; solubility thermodynamic [10]: > 500 µM
CC(C)N1CCN(C(=O)N2CC3(CCN(C4CCOCC4)CC3)C2)CC1 | – | 97 nM | 900 nM | – | –
CC(C)N1CCN(C(=O)C2CC23CCN(C2CCOCC2)CC3)CC1 (racemic) | – | 3 nM | 3.2 nM | – | microsomal CLint [7]: 24 µL/min/mg; microsomal CLint [8]: < 4 µL/min/mg; fraction unbound [12]: 0.69; Papp A→B [9]: 5.4 ×10⁻⁶ cm/s; fraction unbound [13]: 0.87; solubility thermodynamic [10]: > 500 µM
O=C(C1CC12CCN(C1CCOCC1)CC2)N1CCN(C2CCCCCC2)CC1 (racemic) | – | 65 nM | – | – | –

Structure (SMILES) | logD [1] | Ki (Histamine H3 receptor [2]) | IC50 (Histamine H3 receptor [3]) | IC50 [11] | other results
CC(C)N1CCN(C(=O)N2CCC3(CCCN(C4CCOCC4)C3)C2)CC1 (stereo not drawn) | -0.19 | – | 140 nM | > 33 µM | –
O=C(C1CC12CCN(C1CCOCC1)CC2)N1CCN(C2CCCCC2)CC1 (racemic) | 0.74 | 26 nM | 12 nM | – | –
O=C(C1CC2(CCN(C3CCOCC3)CC2)C1)N1CCN(C2CCCCC2)CC1 | 0.75 | – | 1.6 nM | – | –
O=C(C1CC2(CCN(c3ccccc3)CC2)C1)N1CCN(C2CCC2)CC1 | 3.25 | – | 66 nM | > 33 µM | –
O=C(C1CC12CCN(c1ccncc1)CC2)N1CCN(C2CCCCC2)CC1 (racemic) | 1.09 | 55 nM | 83 nM | – | –
CC(C)N1CCN(C(=O)N2CCC3(CCN(C4CCOCC4)CC3)C2)CC1 | -0.87 | – | 32 nM | > 33 µM | –
O=C(C1CC12CCN(c1ccccc1)CC2)N1CCN(C2CCCCC2)CC1 (racemic) | 3.63 | 1670 nM | – | – | –
O=C(N1CCCN(C2CCC2)CC1)N1CCC2(CCN(S(=O)(=O)c3ccccc3)CC2)C1 | 1.71 | – | 2.7 nM | > 33 µM | –
O=C(c1ccccc1)N1CCC2(CC1)CCN(C(=O)N1CCCN(C3CCC3)CC1)C2 | 1.22 | – | 3.6 nM | > 33 µM | –
CC(C)N1CCCN(C(=O)C2CC3(CCN(C(=O)c4ccccc4)CC3)C2)CC1 | 1.63 | – | 12 nM | > 33 µM | –
O=C(c1ccccc1)N1CCC2(CCCN(C(=O)N3CCCN(C4CCC4)CC3)C2)CC1 | 1.62 | – | 18 nM | – | –
O=C(C1CC12CCN(C1CCOCC1)CC2)N1CCN(C2CCC2)CC1 (racemic) | 0.24 | 1.3 nM | 3.6 nM | – | microsomal CLint [7]: < 4 µL/min/mg; microsomal CLint [8]: 29 µL/min/mg; fraction unbound [12]: 0.8; Papp A→B [9]: 3.9 ×10⁻⁶ cm/s; fraction unbound [13]: 0.91; solubility thermodynamic [10]: > 500 µM; Activity (Histamine H3 receptor [17]): Active
CC(C)N1CCC2(CC1)CC2C(=O)N1CCN(C2CCCCC2)CC1 (racemic) | 0.74 | 47 nM | 19 nM | – | –
O=C(C1CC12CCN(CCc1ccccc1)CC2)N1CCN(C2CCCCC2)CC1 (racemic) | – | 21 nM | 16 nM | – | –
O=C(c1ccccc1)N1CCC2(CC1)CCN(C(=O)N1CCN(C3CCC3)CC1)C2 | 1.8 | – | 13 nM | > 33 µM | CL (Rattus norvegicus [18]): 91 mL/min/kg; half-life [19]: 66 min; Vd [20]: 3.7 L/kg; microsomal CLint [7]: 25 µL/min/mg; microsomal CLint [8]: 18 µL/min/mg; Ratio (MDCK): 4.5; Papp A→B [9]: 8.8 ×10⁻⁶ cm/s; solubility thermodynamic [10]: > 500 µM
O=C(C1CC12CCC(C1CCCCC1)CC2)N1CCN(C2CCC2)CC1 (racemic) | – | > 10000 nM | – | – | solubility thermodynamic [10]: 1 µM (≈ 0.359 µg/mL)
O=C(C1CC12CCN(C1CCOCC1)CC2)N1CCCN(C2CCC2)CC1 (racemic) | 0.18 | 3 nM | 17 nM | – | –
O=C(C1CC2(CCN(C3CCOCC3)CC2)C1)N1CCCN(C2CCC2)CC1 | -0.89 | – | 0.8 nM | – | –
O=C(c1ccccc1)N1CCC2(CC1)CC(C(=O)N1CCN(C3CCC3)CC1)C2 | 2.09 | – | – | > 33 µM | –
O=C(C1CC12CCN(Cc1ccccc1)CC2)N1CCN(C2CCCCC2)CC1 (racemic) | 2.81 | 103 nM | – | – | –
